Test results published in ChEMBL document CHEMBL1136089, “Synthesis and in vitro activity of new methylenepiperidinyl and methylenepyrrolidinyl oxazolidinone antibacterial agents” (Bioorg Med Chem Lett, 2003).
Values after ≈ are worked out from the molar mass of the structure shown.

Legend:
[1] = test system: Staphylococcus epidermidis; experiment: In vitro antibacterial activity against Staphylococcus epidermis ATCC 1228; format: functional
Procedure, shortened: (§1)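 MIC by agar dilution on Mueller–Hinton agar, inoculum 10⁴ CFU/spot. Reported in μg/mL.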

Staphylococcus aureus [2] = experiment: In vitro antibacterial activity against methicillin-resistant Staphylococcus aureus (MRSA); format: functional
Enterococcus faecalis [3] = experiment: In vitro antibacterial activity against Enterococcus faecalis C6301 (E. f. 1); format: functional; procedure, shortened: as §1
Staphylococcus aureus [4] = experiment: In vitro antibacterial against methicillin-susceptible Staphylococcus aureus (MSSA); format: functional
Enterococcus faecium = experiment: In vitro antibacterial activity against vancomycin-resistant Enterococcus faecium C6487
Staphylococcus aureus [5] = experiment: In vitro antibacterial activity against ciprofloxacin-resistant Staphylococcus aureus (CRSA); format: functional
Staphylococcus aureus [6] = experiment: In vitro antibacterial activity against Staphylococcus aureus; format: functional
Streptococcus pyogenes [7] = experiment: In vitro antibacterial activity against Streptococcus pyogenes C6003
[8] = test system: Staphylococcus epidermidis; experiment: In vitro antibacterial activity against Staphylococcus epidermis C2235; format: functional; procedure, shortened: as §1
Enterococcus faecalis [9] = experiment: In vitro antibacterial activity against Enterococcus faecalis C6291 (E. f. 1); format: functional; procedure, shortened: as §1
Streptococcus pyogenes [10] = experiment: In vitro antibacterial activity against Streptococcus pyogenes ATTCC8668
[11] = Cmax in male rat; format: ADME, organism-based; conditions: in vivo
Procedure, shortened: (§2)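 Single oral dose of 15 mg/Kg to rats, with compound dissolved in 50% PEG solution.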

[12] = In vivo activity against Staphylococcus aureus when administered orally for 1 hr in rat at a dose of 15 mg/kg; format: ADME, organism-based; design: dose 15 mg/kg, route oral; conditions: po
[13] = Area under curve was determined in male rat; format: ADME, organism-based; conditions: in vivo; procedure, shortened: as §2
[14] = Tmax in male rat; format: ADME, organism-based; conditions: in vivo; procedure, shortened: as §2

## CCOC(=O)C=C1CCN(c2ccc(N3C[C@H](CNC(C)=O)OC3=O)cc2F)CC1
[1]
  MIC: 4 µg/mL (≈ 9.54 µM)
Staphylococcus aureus [2]
  MIC: 8 µg/mL (≈ 19.1 µM)
Enterococcus faecalis [3]
  MIC: 8 µg/mL (≈ 19.1 µM)
Staphylococcus aureus [4]
  MIC: 16 µg/mL (≈ 38.1 µM)
Enterococcus faecium
  MIC: 8 µg/mL (≈ 19.1 µM)
Staphylococcus aureus [5]
  MIC: 8 µg/mL (≈ 19.1 µM)
Staphylococcus aureus [6]
  MIC: 16 µg/mL (≈ 38.1 µM)
Streptococcus pyogenes [7]
  MIC: 8 µg/mL (≈ 19.1 µM)
[8]
  MIC: 8 µg/mL (≈ 19.1 µM)
Enterococcus faecalis [9]
  MIC: 8 µg/mL (≈ 19.1 µM)
Streptococcus pyogenes [10]
  MIC: 2 µg/mL (≈ 4.77 µM)

## CO/N=C(\C)C=C1CCN(c2ccc(N3C[C@H](CNC(C)=O)OC3=O)cc2F)CC1
[1]
  MIC: 8 µg/mL (≈ 19.1 µM)
Staphylococcus aureus [2]
  MIC: 8 µg/mL (≈ 19.1 µM)
Enterococcus faecalis [3]
  MIC: 8 µg/mL (≈ 19.1 µM)
Staphylococcus aureus [4]
  MIC: 16 µg/mL (≈ 38.2 µM)
Enterococcus faecium
  MIC: 4 µg/mL (≈ 9.56 µM)
Staphylococcus aureus [5]
  MIC: 16 µg/mL (≈ 38.2 µM)
Staphylococcus aureus [6]
  MIC: 16 µg/mL (≈ 38.2 µM)
Streptococcus pyogenes [7]
  MIC: 8 µg/mL (≈ 19.1 µM)
[8]
  MIC: 8 µg/mL (≈ 19.1 µM)
Enterococcus faecalis [9]
  MIC: 8 µg/mL (≈ 19.1 µM)
Streptococcus pyogenes [10]
  MIC: 2 µg/mL (≈ 4.78 µM)

## CC(=O)NC[C@H]1CN(c2ccc(N3CCOCC3)c(F)c2)C(=O)O1 [LINEZOLID]
[1]
  MIC: 0.5 µg/mL (≈ 1.48 µM)
[11]
  Cmax: 1390 ng/mL
[12]
  half-life: 3.09 h
[13]
  AUC: 4240 ng·h/mL
[8]
  MIC: 2 µg/mL (≈ 5.93 µM)
Streptococcus pyogenes [10]
  MIC: 0.5 µg/mL (≈ 1.48 µM)
[14]
  Tmax: 0.333 h

## CC(=O)NC[C@H]1CN(c2ccc(N3CCC(=CC(=O)[O-])CC3)c(F)c2)C(=O)O1.[Na+]
[1]
  MIC: 1 µg/mL
Staphylococcus aureus [2]
  MIC: 4 µg/mL
Enterococcus faecalis [3]
  MIC: 4 µg/mL
Staphylococcus aureus [4]
  MIC: 8 µg/mL
Enterococcus faecium
  MIC: 8 µg/mL
Staphylococcus aureus [5]
  MIC: 8 µg/mL
Staphylococcus aureus [6]
  MIC: 8 µg/mL
Streptococcus pyogenes [7]
  MIC: 8 µg/mL
[8]
  MIC: 1 µg/mL
Enterococcus faecalis [9]
  MIC: 8 µg/mL
Streptococcus pyogenes [10]
  MIC: 2 µg/mL

## C/C(S)=N/C[C@H]1CN(c2ccc(N3CCC(=CC#N)CC3)c(F)c2)C(=O)O1
[1]
  MIC: 0.5 µg/mL (≈ 1.29 µM)
Staphylococcus aureus [2]
  MIC: 2 µg/mL (≈ 5.15 µM)
Enterococcus faecalis [3]
  MIC: 1 µg/mL (≈ 2.57 µM)
Staphylococcus aureus [4]
  MIC: 2 µg/mL (≈ 5.15 µM)
Enterococcus faecium
  MIC: 0.5 µg/mL (≈ 1.29 µM)
Staphylococcus aureus [5]
  MIC: 2 µg/mL (≈ 5.15 µM)
Staphylococcus aureus [6]
  MIC: 2 µg/mL (≈ 5.15 µM)
Streptococcus pyogenes [7]
  MIC: 0.25 µg/mL (≈ 0.644 µM)
[8]
  MIC: 0.5 µg/mL (≈ 1.29 µM)
Enterococcus faecalis [9]
  MIC: 1 µg/mL (≈ 2.57 µM)
Streptococcus pyogenes [10]
  MIC: 0.5 µg/mL (≈ 1.29 µM)

## CCOC(=O)C(Cl)=C1CCN(c2ccc(N3C[C@H](CNC(C)=O)OC3=O)cc2F)CC1
[1]
  MIC: 2 µg/mL (≈ 4.41 µM)
Staphylococcus aureus [2]
  MIC: 16 µg/mL (≈ 35.3 µM)
Enterococcus faecalis [3]
  MIC: 2 µg/mL (≈ 4.41 µM)
Staphylococcus aureus [4]
  MIC: 8 µg/mL (≈ 17.6 µM)
Enterococcus faecium
  MIC: 4 µg/mL (≈ 8.81 µM)
Staphylococcus aureus [5]
  MIC: 16 µg/mL (≈ 35.3 µM)
Staphylococcus aureus [6]
  MIC: 32 µg/mL (≈ 70.5 µM)
Streptococcus pyogenes [7]
  MIC: 8 µg/mL (≈ 17.6 µM)
[8]
  MIC: 4 µg/mL (≈ 8.81 µM)
Enterococcus faecalis [9]
  MIC: 4 µg/mL (≈ 8.81 µM)
Streptococcus pyogenes [10]
  MIC: 2 µg/mL (≈ 4.41 µM)

## CC(=O)NC[C@H]1CN(c2ccc(N3CC/C(=C(\C)C#N)C3)c(F)c2)C(=O)O1
[1]
  MIC: 1 µg/mL (≈ 2.69 µM)
Enterococcus faecalis [3]
  MIC: 4 µg/mL (≈ 10.7 µM)
Enterococcus faecium
  MIC: 2 µg/mL (≈ 5.37 µM)
Staphylococcus aureus [5]
  MIC: 1 µg/mL (≈ 2.69 µM)
Staphylococcus aureus [6]
  MIC: 1 µg/mL (≈ 2.69 µM)
[8]
  MIC: 1 µg/mL (≈ 2.69 µM)

## CCOC(=O)/C(C#N)=C1/CCN(c2ccc(N3C[C@H](CNC(C)=O)OC3=O)cc2F)C1
[1]
  MIC: 8 µg/mL (≈ 18.6 µM)
Enterococcus faecalis [3]
  MIC: 32 µg/mL (≈ 74.3 µM)
Enterococcus faecium
  MIC: 16 µg/mL (≈ 37.2 µM)
Staphylococcus aureus [5]
  MIC: 16 µg/mL (≈ 37.2 µM)
Staphylococcus aureus [6]
  MIC: 16 µg/mL (≈ 37.2 µM)
[8]
  MIC: 8 µg/mL (≈ 18.6 µM)

## CCOC(=O)C(C)=C1CCN(c2ccc(N3C[C@H](CNC(C)=O)OC3=O)cc2F)CC1
[1]
  MIC: 4 µg/mL (≈ 9.23 µM)
Staphylococcus aureus [2]
  MIC: 8 µg/mL (≈ 18.5 µM)
Enterococcus faecalis [3]
  MIC: 8 µg/mL (≈ 18.5 µM)
Staphylococcus aureus [4]
  MIC: 16 µg/mL (≈ 36.9 µM)
Enterococcus faecium
  MIC: 8 µg/mL (≈ 18.5 µM)
Staphylococcus aureus [5]
  MIC: 8 µg/mL (≈ 18.5 µM)
Staphylococcus aureus [6]
  MIC: 16 µg/mL (≈ 36.9 µM)
Streptococcus pyogenes [7]
  MIC: 16 µg/mL (≈ 36.9 µM)
[8]
  MIC: 8 µg/mL (≈ 18.5 µM)
Enterococcus faecalis [9]
  MIC: 8 µg/mL (≈ 18.5 µM)
Streptococcus pyogenes [10]
  MIC: 4 µg/mL (≈ 9.23 µM)

## CC(=O)C=C1CCN(c2ccc(N3C[C@H](CNC(C)=O)OC3=O)cc2F)CC1
[1]
  MIC: 1 µg/mL (≈ 2.57 µM)
Staphylococcus aureus [2]
  MIC: 16 µg/mL (≈ 41.1 µM)
Enterococcus faecalis [3]
  MIC: 8 µg/mL (≈ 20.5 µM)
Staphylococcus aureus [4]
  MIC: 16 µg/mL (≈ 41.1 µM)
Enterococcus faecium
  MIC: 8 µg/mL (≈ 20.5 µM)
Staphylococcus aureus [5]
  MIC: 16 µg/mL (≈ 41.1 µM)
Staphylococcus aureus [6]
  MIC: 8 µg/mL (≈ 20.5 µM)
Streptococcus pyogenes [7]
  MIC: 16 µg/mL (≈ 41.1 µM)
[8]
  MIC: 8 µg/mL (≈ 20.5 µM)
Enterococcus faecalis [9]
  MIC: 16 µg/mL (≈ 41.1 µM)
Streptococcus pyogenes [10]
  MIC: 0.25 µg/mL (≈ 0.642 µM)

## CO/N=C/C=C1CCN(c2ccc(N3C[C@H](CNC(C)=O)OC3=O)cc2F)CC1
[1]
  MIC: 1 µg/mL (≈ 2.47 µM)
Staphylococcus aureus [2]
  MIC: 4 µg/mL (≈ 9.89 µM)
Enterococcus faecalis [3]
  MIC: 4 µg/mL (≈ 9.89 µM)
Staphylococcus aureus [4]
  MIC: 8 µg/mL (≈ 19.8 µM)
Enterococcus faecium
  MIC: 4 µg/mL (≈ 9.89 µM)
Staphylococcus aureus [5]
  MIC: 4 µg/mL (≈ 9.89 µM)
Staphylococcus aureus [6]
  MIC: 8 µg/mL (≈ 19.8 µM)
Streptococcus pyogenes [7]
  MIC: 2 µg/mL (≈ 4.95 µM)
[8]
  MIC: 2 µg/mL (≈ 4.95 µM)
Enterococcus faecalis [9]
  MIC: 4 µg/mL (≈ 9.89 µM)
Streptococcus pyogenes [10]
  MIC: 1 µg/mL (≈ 2.47 µM)

## CC(=O)NC[C@H]1CN(c2ccc(N3CCC(=CC(C)O)CC3)c(F)c2)C(=O)O1 (some centres not stated)
[1]
  MIC: 2 µg/mL (≈ 5.11 µM)
Staphylococcus aureus [2]
  MIC: 4 µg/mL (≈ 10.2 µM)
Enterococcus faecalis [3]
  MIC: 4 µg/mL (≈ 10.2 µM)
Staphylococcus aureus [4]
  MIC: 16 µg/mL (≈ 40.9 µM)
Enterococcus faecium
  MIC: 4 µg/mL (≈ 10.2 µM)
Staphylococcus aureus [5]
  MIC: 8 µg/mL (≈ 20.4 µM)
Staphylococcus aureus [6]
  MIC: 8 µg/mL (≈ 20.4 µM)
Streptococcus pyogenes [7]
  MIC: 8 µg/mL (≈ 20.4 µM)
[8]
  MIC: 4 µg/mL (≈ 10.2 µM)
Enterococcus faecalis [9]
  MIC: 8 µg/mL (≈ 20.4 µM)
Streptococcus pyogenes [10]
  MIC: 2 µg/mL (≈ 5.11 µM)

## CN[C@H](CC(C)C)C(=O)N[C@H]1C(=O)N[C@@H](CC(N)=O)C(=O)N[C@H]2C(=O)N[C@H]3C(=O)N[C@H](C(=O)N[C@H](C(=O)O)c4cc(O)cc(O)c4-c4cc3ccc4O)[C@H](O)c3ccc(c(Cl)c3)Oc3cc2cc(c3O[C@@H]2O[C@H](CO)[C@@H](O)[C@H](O)[C@H]2O[C@H]2C[C@](C)(N)[C@H](O)[C@H](C)O2)Oc2ccc(cc2Cl)[C@H]1O [VANCOMYCIN]
Enterococcus faecalis [3]
  MIC: 1 µg/mL (≈ 0.69 µM)
Enterococcus faecium
  MIC: > 32 µg/mL
Enterococcus faecalis [9]
  MIC: 2 µg/mL (≈ 1.38 µM)
Streptococcus pyogenes [10]
  MIC: 0.12 µg/mL (≈ 0.0828 µM)
